One series relates to L-363. Put plainly: Antiproliferative activity against human L363 cells after 72 hrs by luciferase based assay. Format: functional, cell-based. The conditions noted are these: L-363, 72 h. In outline: (§1)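 Cells seeded at 2500–5000/well in complete medium (RPMI1640, McCoy's or DMEM with 10% FCS, by line); compound added after 24 h, 72 h at 37 °C, 5% CO2.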
For another series, the system named is SW48. As to the kind of experiment: Antiproliferative activity against human SW48 cells after 72 hrs by luciferase based assay. The class given is functional, cell-based. The conditions noted are these: SW48, 72 h. The method in brief:
as §1

The nature of series [1]: Apparent permeability by PAMPA method. The conditions noted are these: read-out: permeability. The class given is ADME.
The subject of the next series is COLO 205. As to the kind of experiment: Antiproliferative activity against human COLO205 cells after 72 hrs by luciferase based assay. Format: functional, cell-based. The conditions noted are these: COLO 205, 72 h.
The subject of another series is HT-29. Put plainly: Antiproliferative activity against human HT-29 cells after 72 hrs by luciferase based assay. The class given is functional, cell-based. The conditions noted are these: HT-29, 72 h. In outline:
as §1

Series [2] in a line: Antiproliferative activity against human […] cells after 72 hrs by luciferase based assay. Format: functional, cell-based. The method in brief:
as §1

Series [3] deals with A2780. Put plainly: Antitumor activity against human A2780 cells xenografted in CDI nu/nu mouse assessed as tumor growth inhibition at 60 mg/kg, po administered for 10 days. Format: functional. The following applies: A2780, 240 h, read-out: TGI. In general terms: A xenograft is tissue or cells of one species grown in another, often human tumour cells in immunodeficient mice.

Another series has as its system OPM-2. As to the kind of experiment: Antiproliferative activity against human OPM2 cells after 72 hrs by luciferase based assay. The class given is functional, cell-based. The conditions noted are these: OPM-2, 72 h. In outline: as §1
Series [4] relates to A2780. Put plainly: Antiproliferative activity against human A2780 cells after 72 hrs by luciferase based assay. The class given is functional, cell-based. The conditions noted are these: Homo sapiens, A2780, 72 h.
Series [5] can be described thus: Antiproliferative activity against human SW403 cells after 72 hrs by luciferase based assay. Format: functional, cell-based. The following applies: SW-403, 72 h. The method in brief: as §1
For a further series, the system named is Rattus norvegicus. Put plainly: Antitumor activity against DMBA-induced mammary carcinoma in CD OFA rat assessed as duration of tumor stabilization maintenance at 20 mg/kg, po administered for 10 days. The class given is functional. In outline:
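DMBA tumors induced in female CD OFA rats by single intragastric 20 mg DMBA in sesame oil; after about 50 days, rats with a mammary tumor of at least 1 cm given 20 mg/kg orally twice daily for 10 days in glucose solution, or vehicle; 10 per group; tumor volume by Vernier calipers.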

Series [6] can be described thus: Antiproliferative activity against human NCI-H929 cells after 72 hrs by luciferase based assay. The conditions noted are these: NCI-H929, 72 h. The class given is functional, cell-based. The method in brief: as §1
The test system of a further series is MCF7. Put plainly: Antiproliferative activity against human MCF7 cells after 72 hrs by luciferase based assay. Format: functional, cell-based. The conditions noted are these: MCF7, 72 h.
For the next series, the system named is NHDF. As to the kind of experiment: Antiproliferative activity against human NHDF cells after 72 hrs by luciferase based assay. Format: cell-based.

Consider one molecule from ChEMBL document CHEMBL1139384, “First Cdc7 kinase inhibitors: pyrrolopyridinones as potent and orally active antitumor agents. 2. Lead discovery” (J Med Chem, 2009).

A word on the IC50: it is the point on the concentration scale where inhibition reaches its midpoint. A low value points to inhibition by little substance. Consider `O=C1NCCc2[nH]c(-c3ccncc3)cc21`, for which the IC50 in the series with L-363 worked out at 1600 nM; in the series on SW48, 1200 nM; in the series with COLO 205, 1500 nM; in the series with HT-29 it was 5000 nM; in series [2] it was 1000 nM; with OPM-2 it was 4500 nM. In addition, the IC50 with A2780 [4] was 1100 nM; in series [5], 1000 nM; in [6] it was 1800 nM; in the series with MCF7, 1300 nM; with NHDF it was 1600 nM. Besides, in series [1], the Papp worked out at 1.84 ×10⁻⁶ cm/s. In the series with A2780 [3], the inhibition in vivo at 60 mg/kg was 50%. The Activity with Rattus norvegicus was 25 days.
